Reference: ChEMBL document CHEMBL4261490, “Exploring the links between peptoid antibacterial activity and toxicity” (Medchemcomm, 2017)
Values after ≈ are worked out from the molar mass of the structure shown. Square brackets hold non-standard residues; d marks the D form. Peptide text beside a SMILES is read from it. Gly(Nα-4-Cl-benzyl) = O=C(O)CNCc1ccc(Cl)cc1; Gly(N-(CH2)6NH2) = NCCCCCCNCC(=O)O; Gly(N-2-aminoethyl) = NCCNCC(=O)O; Nspe = C[C@H](NCC(=O)O)c1ccccc1; NhArg = N=C(N)NCCCCNCC(=O)O; NPentylGly = CCCCCNCC(=O)O; Nphe = O=C(O)CNCc1ccccc1; Nlys = NCCCCNCC(=O)O

Tests used:
[1] = Selectivity index, ratio of ED50 for human HaCaT cells to MIC for Escherichia coli K-12 W3110 ATCC 27325; format: toxicity; settings: read-out: Selectivity Index
[2] = Selectivity index, ratio of ED50 for human HepG2 cells to MIC for Escherichia coli K-12 W3110 ATCC 27325; format: toxicity; settings: read-out: Selectivity Index
[3] = Selectivity index, ratio of ED50 for human HaCaT cells to MIC for Pseudomonas aeruginosa PAO1 ATCC 15692; format: toxicity; settings: read-out: Selectivity Index
[4] = Selectivity index, ratio of ED50 for human HepG2 cells to MIC for Staphylococcus epidermidis clinical isolate; format: toxicity; settings: read-out: Selectivity Index
Pseudomonas aeruginosa = test: Antibacterial activity against Pseudomonas aeruginosa PAO1 ATCC 15692 incubated for 16 hrs under shaking condition; format: functional; settings: PAO1 ATCC 15692, 16 h
Outline: (§1)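 Broth microdilution (Andrews method) in Iso-sensitest broth. Overnight cultures are adjusted to A650 0.07 (0.5 McFarland) and diluted ten-fold. Compounds come from 5 mM DMSO stocks, 2-fold serially diluted, final 2–100 μM in a 1:1 inoculum:compound mix. Incubation is 37 °C for 16 h with shaking. MIC is the lowest concentration giving complete growth inhibition, read by absorbance; triplicate.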

[5] = Selectivity index, ratio of ED50 for human HaCaT cells to MIC for Staphylococcus epidermidis clinical isolate; format: toxicity; settings: read-out: Selectivity Index
[6] = Cytotoxicity against human HepG2 cells assessed as reduction in cell viability pretreated for 1 hr followed by DMEM addition measured after 24 hrs by alamar blue assay; format: cell-based; settings: read-out: ED50
Outline: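 HepG2 cells are kept in DMEM high glucose with 10% heat-inactivated FBS and 1% P/S at 37 °C, 5% CO2, and seeded at 2x10^4 cells/well one day ahead. They are exposed to compounds (100 to 3 µM, from 5 mM DMSO stocks) in 50 µL for 1 h. Medium is then added and cells incubated 24 h. alamarBlue is read after 2 h (Ex 560/Em 600). Triplicate on ≥2 occasions; ED50 from dose-response; DMSO negative control.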

[7] = Selectivity index, ratio of ED50 for human HepG2 cells to MIC for Staphylococcus aureus 3R7089 strain Oxford/ATCC 9144; format: toxicity; settings: read-out: Selectivity Index
Escherichia coli = test: Antibacterial activity against Escherichia coli K-12 W3110 ATCC 27325 incubated for 16 hrs under shaking condition; format: functional; settings: K-12 substr. W3110 ATCC 27325, 16 h; outline: as §1
[8] = Selectivity index, ratio of ED50 for human HepG2 cells to MIC for Pseudomonas aeruginosa PAO1 ATCC 15692; format: toxicity; settings: read-out: Selectivity Index
[9] = Selectivity index, ratio of ED50 for human HaCaT cells to MIC for Staphylococcus aureus 3R7089 strain Oxford/ATCC 9144; format: toxicity; settings: read-out: Selectivity Index
[10] = test system: Staphylococcus epidermidis; test: Antibacterial activity against Staphylococcus epidermidis clinical isolate incubated for 16 hrs under shaking condition; format: functional; outline: as §1
[11] = Cytotoxicity against human HaCaT cells assessed as reduction in cell viability pretreated for 1 hr followed by DMEM addition measured after 24 hrs by alamar blue assay; format: cell-based; settings: read-out: ED50
Outline: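 HaCaT keratinocytes are grown in DMEM high glucose with 10% FBS and 1% P/S and seeded at 2x10^4 cells/well 24 h before treatment. Compound dilution series run 2–100 µM (5 mM DMSO stocks) in 50 µL for 1 h, then medium is added for 24 h at 37 °C, 5% CO2. alamarBlue is read after 1 h (Ex 540/Em 620). Triplicate, ≥2 occasions; ED50 from dose-response; amphotericin B positive control.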

Staphylococcus aureus = test: Antibacterial activity against Staphylococcus aureus 3R7089 strain Oxford/ATCC 9144 incubated for 16 hrs under shaking condition; format: functional; settings: 3R7089 strain Oxford/ATCC 9144, 16 h; outline: as §1

Row | MIC (Pseudomonas aeruginosa) [µM] | MIC [10] [µM] | Compound | selectivity ratio [1] | selectivity ratio [2] | selectivity ratio [3] | selectivity ratio [4] | selectivity ratio [5] | CC50 at 24 h [6] [µM] | selectivity ratio [7] | MIC (Escherichia coli) [µM] | selectivity ratio [8] | selectivity ratio [9] | CC50 at 24 h [11] [µM] | MIC (Staphylococcus aureus) [µM]
1 | – | – | C[C@@H](c1ccccc1)N(CC(N)=O)C(=O)CN(C(=O)CN(CCN)C(=O)CN(C(=O)CN(C(=O)CN(CCN)C(=O)CN(C(=O)CN(C(=O)CN(CCN)C(=O)CN(C(=O)CN(C(=O)CNCCN)[C@@H](C)c1ccccc1)[C@@H](C)c1ccccc1)[C@@H](C)c1ccccc1)[C@@H](C)c1ccccc1)[C@@H](C)c1ccccc1)[C@@H](C)c1ccccc1)[C@@H](C)c1ccccc1 (H-[Gly(N-2-aminoethyl)][Nspe][Nspe][Gly(N-2-aminoethyl)][Nspe][Nspe][Gly(N-2-aminoethyl)][Nspe][Nspe][Gly(N-2-aminoethyl)][Nspe][Nspe]-NH2) | – | – | 1 | 21 | 13 | – | 21 | > 100 | 1 | 13 | – | –
2 | > 100 | 2 (≈ 2.91 µg/mL) | C[C@@H](c1ccccc1)N(CC(N)=O)C(=O)CN(C(=O)CN(CCCCCCN)C(=O)CN(C(=O)CN(C(=O)CN(CCCCCCN)C(=O)CN(C(=O)CN(C(=O)CNCCCCCCN)[C@@H](C)c1ccccc1)[C@@H](C)c1ccccc1)[C@@H](C)c1ccccc1)[C@@H](C)c1ccccc1)[C@@H](C)c1ccccc1 (H-[Gly(N-(CH2)6NH2)][Nspe][Nspe][Gly(N-(CH2)6NH2)][Nspe][Nspe][Gly(N-(CH2)6NH2)][Nspe][Nspe]-NH2) | 4 | 4 | 1 | 50 | 50 | > 100 | 33 | – | 1 | 33 | > 100 | 3 (≈ 4.36 µg/mL)
3 | > 100 | – | CCCCCNCC(=O)N(CC(=O)N(CC(=O)N(CCCCNC(=N)N)CC(=O)N(CC(=O)N(CC(=O)N(CCCCC)CC(=O)N(CC(=O)N(CC(=O)N(CCCCNC(=N)N)CC(=O)N(CC(=O)N(CC(N)=O)[C@@H](C)c1ccccc1)[C@@H](C)c1ccccc1)[C@@H](C)c1ccccc1)[C@@H](C)c1ccccc1)[C@@H](C)c1ccccc1)[C@@H](C)c1ccccc1)[C@@H](C)c1ccccc1)[C@@H](C)c1ccccc1 (H-[NPentylGly][Nspe][Nspe][NhArg][Nspe][Nspe][NPentylGly][Nspe][Nspe][NhArg][Nspe][Nspe]-NH2) | – | – | – | 4 | 5 | – | 8 | > 100 | – | 10 | – | –
4 | > 100 | – | NCCCCNCC(=O)N(CC(=O)N(CC(=O)N(CCCCN)CC(=O)N(CC(=O)N(CC(=O)N(CCCCN)CC(=O)N(CC(=O)N(CC(=O)N(CCCCN)CC(=O)N(CC(=O)N(CC(N)=O)Cc1ccc(Cl)cc1)Cc1ccc(Cl)cc1)Cc1ccc(Cl)cc1)Cc1ccc(Cl)cc1)Cc1ccc(Cl)cc1)Cc1ccc(Cl)cc1)Cc1ccc(Cl)cc1)Cc1ccc(Cl)cc1 (H-[Nlys][Gly(Nα-4-Cl-benzyl)][Gly(Nα-4-Cl-benzyl)][Nlys][Gly(Nα-4-Cl-benzyl)][Gly(Nα-4-Cl-benzyl)][Nlys][Gly(Nα-4-Cl-benzyl)][Gly(Nα-4-Cl-benzyl)][Nlys][Gly(Nα-4-Cl-benzyl)][Gly(Nα-4-Cl-benzyl)]-NH2) | – | – | – | 4 | 3 | – | 1 | > 100 | – | 1 | – | –
5 | > 100 | 2 (≈ 3.64 µg/mL) | CCCCCN(CC(=O)N(CC(=O)N(CC(=O)N(CCCCN)CC(=O)N(CC(=O)N(CC(N)=O)[C@@H](C)c1ccccc1)[C@@H](C)c1ccccc1)C(C)c1ccccc1)[C@@H](C)c1ccccc1)C(=O)CN(C(=O)CN(C(=O)CN(CCCCN)C(=O)CN(C(=O)CN(C(=O)CNCCCCN)[C@@H](C)c1ccccc1)C(C)c1ccccc1)[C@@H](C)c1ccccc1)C(C)c1ccccc1 (single isomer, unassigned) | – | – | – | 11 | 10 | 22 | 4 | > 100 | – | 3 | 20 | 6 (≈ 10.9 µg/mL)
6 | – | – | CCCCCNCC(=O)N(CC(=O)N(CC(=O)N(CCCCN)CC(=O)N(CC(=O)N(CC(=O)N(CCCCN)CC(=O)N(CC(=O)N(CC(=O)N(CCCCN)CC(=O)N(CC(=O)N(CC(N)=O)[C@@H](C)c1ccccc1)[C@@H](C)c1ccccc1)C(C)c1ccccc1)[C@@H](C)c1ccccc1)[C@@H](C)c1ccccc1)[C@@H](C)c1ccccc1)C(C)c1ccccc1)[C@@H](C)c1ccccc1 (single isomer, unassigned) | – | – | – | 8 | 6 | 15 | 8 | 50 (≈ 90.9 µg/mL) | – | 6 | 12 | 2 (≈ 3.64 µg/mL)
7 | > 100 | 1 (≈ 1.82 µg/mL) | CCCCCNCC(=O)N(CC(=O)N(CC(=O)N(CCCCC)CC(=O)N(CC(=O)N(CC(=O)N(CCCCN)CC(=O)N(CC(=O)N(CC(=O)N(CCCCN)CC(=O)N(CC(=O)N(CC(N)=O)[C@@H](C)c1ccccc1)[C@@H](C)c1ccccc1)C(C)c1ccccc1)[C@@H](C)c1ccccc1)C(C)c1ccccc1)[C@@H](C)c1ccccc1)C(C)c1ccccc1)[C@@H](C)c1ccccc1 (single isomer, unassigned) | – | – | – | 18 | 20 | 18 | 9 | > 100 | – | 10 | 20 | 2 (≈ 3.63 µg/mL)

Row | Compound | MIC (Pseudomonas aeruginosa) [µM] | MIC [10] [µM] | selectivity ratio [1] | selectivity ratio [2] | selectivity ratio [3] | selectivity ratio [4] | selectivity ratio [5] | CC50 at 24 h [6] [µM] | selectivity ratio [7] | MIC (Escherichia coli) [µM] | selectivity ratio [8] | selectivity ratio [9] | CC50 at 24 h [11] [µM] | MIC (Staphylococcus aureus) [µM]
8 | COc1ccc(CN(CC(N)=O)C(=O)CN(Cc2ccc(OC)cc2)C(=O)CN(CCCCN)C(=O)CN(Cc2ccc(OC)cc2)C(=O)CN(Cc2ccc(OC)cc2)C(=O)CN(CCCCN)C(=O)CN(Cc2ccc(OC)cc2)C(=O)CN(Cc2ccc(OC)cc2)C(=O)CN(CCCCN)C(=O)CN(Cc2ccc(OC)cc2)C(=O)CN(Cc2ccc(OC)cc2)C(=O)CNCCCCN)cc1 | > 100 | – | 0 | 1 | 0 | 50 | 21 | > 100 | 33 | > 100 | 1 | 14 | – | –
9 | NCCNCC(=O)N(CC(=O)N(CC(=O)N(CCN)CC(=O)N(CC(=O)N(CC(=O)N(CCN)CC(=O)N(CC(=O)N(CC(N)=O)Cc1ccccc1)Cc1ccccc1)Cc1ccccc1)Cc1ccccc1)Cc1ccccc1)Cc1ccccc1 (H-[Gly(N-2-aminoethyl)][Nphe][Nphe][Gly(N-2-aminoethyl)][Nphe][Nphe][Gly(N-2-aminoethyl)][Nphe][Nphe]-NH2) | > 100 | > 100 | 1 | 1 | 1 | 1 | 1 | > 100 | 8 | > 100 | 1 | 8 | > 100 | –
10 | C[C@@H](c1ccccc1)N(CC(N)=O)C(=O)CN(C(=O)CN(CCCCN)C(=O)CN(C(=O)CN(C(=O)CNCCCCN)[C@@H](C)c1ccccc1)[C@@H](C)c1ccccc1)[C@@H](C)c1ccccc1 (H-[Nlys][Nspe][Nspe][Nlys][Nspe][Nspe]-NH2) | > 100 | – | 1 | 1 | 1 | 4 | 4 | > 100 | 1 | > 100 | 1 | 1 | > 100 | > 100
11 | CC(c1ccccc1)N(CC(=O)N(CCCCN)CC(=O)N(CC(=O)N(CC(=O)N(CCCCN)CC(=O)N(CC(=O)N(CC(N)=O)[C@@H](C)c1ccccc1)[C@@H](C)c1ccccc1)Cc1ccc(F)cc1)Cc1ccc(F)cc1)C(=O)CN(C(=O)CN(CCCCN)C(=O)CN(Cc1ccc(F)cc1)C(=O)CN(Cc1ccc(F)cc1)C(=O)CNCCCCN)[C@@H](C)c1ccccc1 (single isomer, unassigned) | 50 (≈ 91.8 µg/mL) | 1 (≈ 1.84 µg/mL) | 13 | 9 | 2 | 55 | 100 | 55 | 28 | 6 (≈ 11 µg/mL) | – | 50 | > 100 | 2 (≈ 3.67 µg/mL)
